From PubChem BioAssay
MPTP inh: mitochondrial permeability transition pore inhibitors, primary screen, biochemical, isolated mouse mitochondria, absorbance | Ca2+ swelling absorbance, 30 min | inhibition, % at 10 µM | hit rate 1.4% among 360,000 | AID 602449, 2012;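 active = inhibition of 50% or more, scaled per plate between neutral and stimulator controls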;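 also: 0% = DMSO wells given calcium and 100% = 1 mM EGTA wells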
Granule exo inh: LAMP-1 surface exposure blockers, TALL-104 cells – cell-based, flow cytometry, MLPCN library, primary screen. TALL-104 LAMP-1 surface exposure; cells stimulated with thapsigargin and PMA. hit rate 0.66% among 360,000. inhibition, % at 10 µM;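 active = inhibition above about 55%, limit read from the data; inconclusive = no clear call, values can overlap the other calls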
UBC13 inh: UBC13 polyubiquitin chain formation inhibitors, primary screen, biochemical, TR-FRET, uHTS; Ubiquitin-conjugating enzyme E2 N (Homo sapiens), P61088; inhibition, % at 20 µM; hit rate 0.47% among 330,000; in the data active = inhibition above about 45%, passing the limit was not always enough; inconclusive = no clear call, values can overlap the other calls
Target sequence (P61088 whole entry, looked up): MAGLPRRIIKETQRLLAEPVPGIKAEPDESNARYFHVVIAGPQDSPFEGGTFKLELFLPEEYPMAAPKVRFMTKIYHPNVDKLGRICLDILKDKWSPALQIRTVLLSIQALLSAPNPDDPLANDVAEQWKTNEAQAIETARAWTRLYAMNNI
Apaf-1 inh: inhibitors of human Apaf-1 apoptosome, primary screen, biochemical, DEVD-Rh110 fluorescence, uHTS; reconstituted apoptosome caspase-3 activity; inhibition, % at 20 µM; hit rate 0.71% among 330,000; AID 489030, 2010; active = inhibition of at least 40% at 20 µM;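 also: plate controls were DMSO wells for no effect and DEVD-CHO caspase inhibitor wells for full effect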
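Material: reconstituted apoptosome with Apaf-1, cytochrome c, caspase-9, procaspase-3, dATP. Technique: Rh110 fluorescence intensity. Buffer or medium: pH 7.5 Hepes buffer with CHAPS, BSA, DTT. Times: 30 min plus 50 min, RT.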
beta cell repl: inducers of MIN6 beta-cell proliferation, primary screen, ATP luminescence, uHTS; MIN6 cells proliferation, ATPlite luminescence, 48 h; cells starved in 0.2% serum; 100% = growth in 10% serum; proliferation, % at 10 µM; hit rate 0.29% among 330,000; AID 2380, 2010;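 active = compounds whose signal lies at least 3.5 SD above the mean of all wells on their plate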;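 also: 0% = DMSO-treated cells in low-serum medium and 100% = 10% serum control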
hiPSC survival: enhancers of single-cell hiPSC survival, primary screen, ATPlite luminescence | hit rate 0.044% among 360,000 | survival enhancement, % at 20 µM | AID 602274, 2012 | 100% = ROCK inhibitor wells, 0% = DMSO; in the data active = survival enhancement above about 18%;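 also: cells exposed to compounds for 16 hours before the ATP read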
* = called active by the depositor; i = inactive; u = inconclusive; x = no result given; ! = not confirmed by another sample. Compounds with a hit are over-represented: about 3% of the library has one in this group of screens.

SMILES | MPTP inh | Granule exo inh | UBC13 inh | Apaf-1 inh | beta cell repl | hiPSC survival
COc1ccc(C(=O)NNS(=O)(=O)c2ccc(OC)cc2)cc1 | 0 | 3 | 4 | -4 | -3 | 0
C[C@@H]1CCCCO[C@H](CN(C)S(=O)(=O)c2cccs2)[C@@H](C)CN([C@H](C)CO)C(=O)c2cc(NC(=O)C3CCCCC3)ccc2O1 | 0 | 0 | x | x | x | -2
CCN(CC)CCN1C(=O)C(=O)/C(=C(/O)c2ccc3c(c2)CC(C)O3)C1c1ccc(OC)cc1 (configuration not stated) | 3 | 92* | 4 | -7 | 0 | 1
CCOC(=O)C(=O)Cc1cccnn1 | 0 | 4 | x | x | x | -2
COc1ccc(-c2ccc3[nH]c4c(c3c2)CCN2C[C@@H]([C@H](C)O)[C@@H](N(C)C(=O)Nc3cc(Cl)cc(Cl)c3)C[C@@H]42)cc1 | -2 | 21 | x | x | x | -5
O=[N+]([O-])c1ccc(Sc2cccc[n+]2[O-])c2nonc12 | 5 | 96* | x | x | x | 0
CC(=O)Nc1ccc(NC(=O)CSc2nc3ccccc3c(=O)n2CCCN2CCOCC2)cc1 | 2 | 20 | 0 | -2 | -2 | -3
Cc1ccc(CN2CCC[C@]3(N[C@H](c4ccc(C)cc4)[C@@H]4C(=O)N(C)C(=O)[C@@H]43)C2=O)cc1 | 0 | 7 | x | x | x | 3
COc1ccc(CCN(C)C(=O)COc2cccc(-n3cnnn3)c2)cc1OC | 0 | -1 | 3 | 0 | -2 | 4
COCCCNC(=O)Cn1cnc2c(OCc3ccccc3)ncnc21 | 0 | -3 | 6 | -11 | 0 | 0
Cn1nc(-c2ccc(Cl)cc2)nc2c(=O)n(C)c(=O)nc1-2 | x | x | -121 | 99* | -5 | x
CC1CN(C(=O)COC(=O)/C=C/c2ccccc2)CC(C)O1 (configuration not stated) | 0 | -6 | x | x | x | -1
O=C1NC[C@H](CCCCN2CCN(CC3CCCCC3)C(=O)C2=O)N(Cc2ccccc2)C1=O | 0 | -3 | x | x | x | 1
Cc1ccc(NC(=S)/C(=C(\[O-])c2ccc(Cl)s2)[n+]2cccc(CO)c2)cc1C | -2 | -1 | -7 | 4 | -1 | 0
C#CCOCCOCCOCCNc1nc(N2CCN(C(=O)CCCCCCCCCCNC(=O)[C@H](CCCN=C(N)N)n3cc(C[C@@H](C)CC)nn3)CC2)nc(N2CCN(C(=O)CCCCCCCCCCNC(=O)[C@@H]([C@H](C)CC)n3cc(CCCCCN)nn3)CC2)n1 | x | x | 122* | 80* | -8 | x
CC1=Cc2ccccc2C(C#N)N1C(=O)c1ccccc1 (configuration not stated) | 1 | 2 | -11 | 19 | -5 | 1
O=C(c1ccc(CSc2nc3ccncc3[nH]2)cc1)N1CCCCCC1 | 15 | 2 | -3 | 4 | -6 | -1
Cc1cc(Cl)ccc1NNC(N)=S | 1 | 62* | -8 | -7 | -4 | 0
CCCN1CCN(C(=O)c2cc3c(s2)-c2ccccc2OC3)CC1 | 1 | -4 | 61* | 14 | -4 | 0
Clc1ccccc1OCc1nnc(-c2ccccc2Br)o1 | -1 | 0 | -1 | 23 | 1 | -2
CC(O)CC(=O)OC[C@]12CC[C@H]3[C@@](C)(CC[C@H]4C(C)(C)CCC[C@]34C)[C@@H]1CC(C1=CC(=O)OC1O)O2 (some centres not stated) | 1 | 56* | x | x | x | 0
Cc1ccc(-c2nc(=S)c3c(n2Cc2ccco2)CC(C)(C)OC3)cc1 | 2 | 61* | u | -4 | -2 | 0
COc1cc(/C=C2\C(=O)N(c3ccc(S(N)(=O)=O)cc3)N=C2C)ccc1OC(=O)c1ccco1 | 1 | 6 | -64 | 91* | -1 | -2
CCOC(=O)c1c(NC(=O)C2CCCCC2)sc2c1CCN(C(C)C)C2 | 21 | -3 | 22 | 28 | 0 | 5
COc1ccc(C(OCC(O)CNCCc2ccccc2)c2ccc(OC)cc2)cc1 (configuration not stated) | 2 | 18 | x | x | x | -1
SMILES | MPTP inh | Granule exo inh | UBC13 inh | Apaf-1 inh | beta cell repl | hiPSC survival
Oc1ccc(Nc2ccnc3cc(Cl)ccc23)cc1 | 1 | 34 | -2 | 7 | -4 | 0
O=[N+]([O-])c1cccc(OCCCN2CCC(Cc3ccccc3)CC2)c1 | 3 | 86* | x | x | x | 0
CC(c1ccco1)N(C(=O)c1cc(Cl)cc(Cl)c1)c1ccccn1 (configuration not stated) | -3 | -3 | 6 | 14 | 0.0* | 0
COc1cc(N=c2ssnc2Cl)c(OC)cc1Cl | 4 | 99*! | 12 | 5 | -7 | 5
CNc1ccc(Br)cc(C(=O)/C=C/c2ccc(Cl)cc2Cl)c1=O | 3 | 100* | -29 | 33 | -5 | -1
CCc1ccc(S(=O)(=O)/N=C2\C=CC(=O)c3ccccc32)cc1 | x | x | -39 | 55* | -6 | x
COc1ccc2o/c(=N\O)c(C(=O)Nc3ccccc3OC)cc2c1 | 0 | 64* | -14 | -5 | -7 | -2
CC(SC(C)C(=O)NN=Cc1cccc(F)c1)C(=O)NN=Cc1cccc(F)c1 (configuration not stated) | 0 | 37 | x | x | x | -2
CC(/C=C/c1ccco1)=N\NC(=O)CNc1ccc2ccccc2c1 | 2 | 100* | -12 | 17 | -2 | 2
Cc1ccccc1OCc1nnc(SCC(=O)Nc2ccc3nc(SCC(=O)NC(C)(C)C)sc3c2)n1C | 1 | 77* | -9 | 21 | -4 | -1
O=C(N/N=C\c1ccc(-c2ccccc2[N+](=O)[O-])o1)C1COc2cc3ccccc3cc2O1 (configuration not stated) | -2 | 4 | -35 | 81* | -4 | 0
O=C(NCCOc1ccccc1)c1ccccc1Cl | 0 | -6 | -5 | 2 | -3 | 0
CCOC(=O)[C@]12CCCC=C1N(CCC1=CCCCC1)C(=O)[C@H](CC(=O)NCc1cccc3ccccc13)C2 | 2 | 13 | x | x | x | x
NC(=O)Cn1nc(-c2ccccc2)nc1-c1ccccc1 | 2 | -4 | 4 | -16 | -3 | 0
